pIC50: −log10 of the molar value.

One may read the pIC50 as the IC50 on a negative log10 scale, so that one unit is a factor of ten. A higher pIC50 goes with a small IC50.

The test system of the experiment is Trypanosoma cruzi. The experiment is described as follows: Ability to cause lysis of trypomastigote form of Trypanosoma cruzi was determined. It is filed as functional, organism-based. In outline:
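Bloodstream trypomastigotes (Y strain) harvested from mice inoculated intraperitoneally with 10⁵ parasites; assay in Dulbecco's modified Eagle medium; DMSO stocks, final solvent ≤0.5%.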
`Oc1ccc(/C=N/Nc2nnc(-c3ccccc3)s2)cc1` showed a pIC50 of less than 3.70.
On to `COc1ccc(/C=N/Nc2nnc(-c3ncc([N+](=O)[O-])n3C)s2)cc1`, for which the negative-log IC50 (pIC50) was less than 3.70.
With `Cn1c([N+](=O)[O-])cnc1-c1nnc(N/N=C/c2ccc(Br)cc2)s1` the figure was 4.77; with `Cn1c([N+](=O)[O-])cnc1-c1nnc(N/N=C/c2cc(C(C)(C)C)c(O)c(C(C)(C)C)c2)s1`, 4.48; with `Cn1c([N+](=O)[O-])cnc1-c1nnc(N/N=C/c2ccccc2O)s1`, 4.27.
With `Cn1c([N+](=O)[O-])cnc1-c1nnc(N/N=C/c2ccccc2)s1` the figure was less than 3.70; with `Cn1c([N+](=O)[O-])cnc1-c1nnc(N/N=C\c2ccc(O)c(O)c2)s1` [BRAZILIZONE A], 5.28; with `Cn1c([N+](=O)[O-])cnc1-c1nnc(N/N=C/c2ccc(OC(F)(F)F)cc2)s1`, less than 3.70.
Next, `Oc1ccccc1/C=N/Nc1nnc(-c2ccccc2)s1`: less than 3.70; `COc1cccc(/C=N/Nc2nnc(-c3ncc([N+](=O)[O-])n3C)s2)c1O`: less than 3.70.
For the molecule `CC(C)(C)c1cc(/C=N/Nc2nnc(-c3ccccc3)s2)cc(C(C)(C)C)c1O`, the pIC50 was 3.87.
With `COc1ccc(/C=N/Nc2nnc(-c3ncc([N+](=O)[O-])n3C)s2)cc1O` the figure was 4.30; with `Cn1c([N+](=O)[O-])cnc1-c1nnc(N/N=C/c2ccc(O)cc2)s1`, 4.94.
The molecule `Cn1c([N+](=O)[O-])cnc1-c1nnc(N/N=C/c2ccc3c(c2)OCO3)s1` gave a negative logarithm of the IC50 (pIC50) of less than 3.70.
With `Cn1c([N+](=O)[O-])cnc1-c1nnc(N/N=C/c2ccc([N+](=O)[O-])cc2)s1` the figure was 4.66; with `O=[N+]([O-])c1ccc(/C=N/Nc2nnc(-c3ccccc3)s2)cc1`, less than 3.70; with `Cn1c([N+](=O)[O-])cnc1-c1nnc(N/N=C/c2ccc(Cl)cc2)s1`, 4.42.
With `Oc1ccc(/C=N/Nc2nnc(-c3ccccc3)s2)cc1O` the figure was 4.20; with `COc1cc(/C=N/Nc2nnc(-c3ncc([N+](=O)[O-])n3C)s2)ccc1O`, less than 3.70.
Molecule `Cn1c([N+](=O)[O-])cnc1-c1nnc(N/N=C/c2ccc(F)cc2)s1` showed a negative-log IC50 (pIC50) of less than 3.70.
With `C(=N\Nc1nnc(-c2ccccc2)s1)/c1ccccc1` the figure was less than 3.70.

The record behind these values is ChEMBL document CHEMBL1138713 (Bioorg Med Chem Lett, 2004).
